The text below walks through data of ChEMBL document CHEMBL3244011, “(Aryloxy)[p-(aryloxy)phenyl]- and (aryloxy)[p-(arylthio)phenyl]acetic acids and esters as hypolipidemic agents” (1979).

What all share (type): functional
Set-up in all cases: scale not given: the % may be the effect or the level left

Experiment [1] relates to Rattus norvegicus. Briefly: Hypolipidemic activity in COBBS-CD rat assessed as reduction in serum sterol level at 0.03% administered with chow diet after 5 days relative to control. The essentials: (§1)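 Male COBBS-CD rats, four per treated group and eight per control group. The compound was mixed into ground rat chow at 0.1, 0.03 or 0.01% w/w (about 100, 30 and 10 mg/kg). Control chow received only the mixing solvent (methanol-chloroform 1:3 v/v). Food and water were ad libitum for 5 days, then rats were decapitated and blood collected. Serum sterols were measured by an automated method and expressed relative to controls; ± values are SD.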

The test system of experiment [2] is Rattus norvegicus. Nature of the experiment: Hypolipidemic activity in COBBS-CD rat assessed as reduction in serum sterol level at 0.1% administered with chow diet after 5 days relative to control. In outline:
as §1

Experiment [3] has as its system Rattus norvegicus. Nature of the experiment: Hypolipidemic activity in COBBS-CD rat assessed as reduction in serum triglyceride level at 0.01% administered with chow diet after 5 days relative to control. The essentials:
(§2)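 The compound was given in ground chow at 0.1, 0.03 or 0.01% w/w (about 100, 30 and 10 mg/kg) to male COBBS-CD rats (n=4; solvent-chow controls n=8) for 5 days ad libitum. Rats were killed by decapitation and blood collected. Serum triglycerides were assayed by an automated method and compared with controls; ± values are SD.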

The subject of experiment [4] is Rattus norvegicus. Nature of the experiment: Hypolipidemic activity in COBBS-CD rat assessed as reduction in serum triglyceride level at 0.03% administered with chow diet after 5 days relative to control. The essentials: as §2
Experiment [5] has as its system Rattus norvegicus. Briefly: Hypolipidemic activity in COBBS-CD rat assessed as reduction in serum triglyceride level at 0.1% administered with chow diet after 5 days relative to control. In outline:
as §2

Experiment [6] deals with Rattus norvegicus. Nature of the experiment: Hypolipidemic activity in COBBS-CD rat assessed as reduction in serum sterol level at 0.01% administered with chow diet after 5 days relative to control. The essentials: as §1
Experiment [7] deals with Rattus norvegicus. Nature of the experiment: Hypolipidemic activity in COBBS-CD rat assessed as reduction in serum triglyceride level at 0.3% administered with chow diet after 5 days relative to control.
Experiment [8] has as its system Rattus norvegicus. Briefly: Hypolipidemic activity in COBBS-CD rat assessed as reduction in serum sterol level at 0.3% administered with chow diet after 5 days relative to control.

Molecules are shown by their SMILES.

Consider `CCOP(=O)(OCC)C(Oc1ccc(Cl)cc1)(C(=O)OC)c1ccc(Oc2ccc(Cl)cc2)cc1` (stereo not given), for which the Activity came to 27% in experiment [1]; 43% in experiment [2]; 18% in experiment [3]; 44% in experiment [4]; 60% in experiment [5]; 23% in experiment [6].
Take `O=C(O)C(Oc1ccc(F)cc1)c1ccc(Oc2ccc(Cl)cc2)cc1` (stereo not given): the Activity in experiment [1] is recorded as 28%; in experiment [2] it was 29%; in experiment [3] it was 20%; in experiment [4], 48%; in experiment [5], 58%; in experiment [6], 41%.
As to `COC(=O)C(Oc1cc(C(C)(C)C)cc(C(C)(C)C)c1)c1ccc(Oc2ccc(Cl)cc2)cc1` (stereo not given), the Activity in experiment [1] is -12%; in experiment [2], -6%; in experiment [3], 23%; in experiment [4], -7%; in experiment [5], 7%; in experiment [6], -30%.
On to `COC(=O)C(Oc1ccc2ccc(=O)oc2c1)c1ccc(Oc2ccc(Cl)cc2)cc1` (stereo not given), for which the Activity in experiment [1] is listed as 7%; in experiment [2], -4%; in experiment [3], 4%; in experiment [4], -23%; in experiment [5], -16%; in experiment [6] it was -5%.
Consider `COC(=O)C(Oc1ccc(Cl)c2cccnc12)c1ccc(Oc2ccc(Cl)cc2)cc1` (stereo not given), for which the Activity was 4% in experiment [1]; 5% in experiment [2]; -3% in experiment [3]; 4% in experiment [4]; 5% in experiment [5]; 4% in experiment [6].
As for `COC(=O)C(Oc1ccc(Cl)cc1)c1ccc(Oc2ccc(Cl)c3ccccc23)cc1` (stereo not given), the Activity in experiment [1] came out at 17%; in experiment [2] it was 23%; in experiment [3], 33%; in experiment [4], 12%; in experiment [5], 38%; in experiment [6], 6%.
Regarding `COC(=O)C(Oc1ccc(C(C)(C)C)cc1)c1ccc(Oc2cccc(C(F)(F)F)c2)cc1` (stereo not given), the Activity in experiment [1] was determined as 35%; in experiment [2], 26%; in experiment [3] it was 52%; in experiment [4] it was 70%; in experiment [5], 77%; in experiment [6], 12%.
Turning to `COC(=O)C(Oc1ccc(Cl)cc1)c1ccc(Sc2ccccc2)cc1` (stereo not given), the Activity was determined as 6% in experiment [1]; 6% in experiment [2]; 41% in experiment [3]; 47% in experiment [4]; 30% in experiment [5]; 6% in experiment [6].
As for `COC(=O)C(Oc1ccc(F)cc1)c1ccc(Sc2ccc(Cl)cc2)cc1` (stereo not given), the Activity in experiment [1] came to 23%; in experiment [2], 22%; in experiment [3], 1%; in experiment [4], 18%; in experiment [5], 36%; in experiment [6] it was 21%.
`COC(=O)C(C)(Oc1ccc(Cl)cc1)c1ccc(Oc2ccc(Cl)cc2)cc1` (stereo not given): the Activity in experiment [1] came out at 14%; in experiment [2], 39%; in experiment [3] it was 39%; in experiment [4] it was 44%; in experiment [5], 63%; in experiment [6], 9%.
`CCOC(=O)C(C)(C)Oc1ccc(Cl)cc1` [CLOFIBRATE]: the Activity in experiment [2] is on record as 0%; in experiment [7], 58%; in experiment [5], 30%; in experiment [8], 19%.
For the compound `O=C(O)C(Oc1cccc(C(F)(F)F)c1)c1ccc(Cl)cc1` (stereo not given) [METAGLIDASEN], the Activity in experiment [1] is given as 14%; in experiment [2], 26%; in experiment [3] it was 14%; in experiment [4], 10%; in experiment [5] it was 49%; in experiment [6], 25%.
